According to publication PMC4373334 (Journal of Cellular and Molecular Medicine, 2010):
Blank lines part the entries; values can stand above or below the compound they belong to.

Columns and labels:
[1] = Pharmacokinetic profile in the rat after oral administration; assay type: in vivo, Sprague-Dawley rats; conditions: for Cmax: pre-dose concentration subtracted
Summary of the method: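 Single oral dose of 100 mg/kg given to three male Sprague-Dawley rats per test compound. Plasma sampled pre-dose and at 0.25, 0.5, 1, 2, 4, 6 and 24 h, stored at –80°C, and assayed by LC-MS/MS. Pre-dose (endogenous) level subtracted. Non-compartmental analysis: Cmax and tmax read from raw data; AUC0–tlast by linear trapezoidal rule.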

[2] = tested on: Zucker obese (fa/fa) rats; test: Zucker obese rat: renal morphology and morphometry; assay type: in vivo; conditions: for mean glomerular diameter / glomerular and interstitial changes (glomerulosclerosis, tubulointerstitial damage) versus ZK: 30 weeks; for mean glomerular diameter: ZK 1.098 ± 0.05; for glomerular and interstitial changes (glomerulosclerosis, tubulointerstitial damage) versus ZK: light microscopy
[3] = Stability in rat kidney S 9000 fraction; assay type: in vitro ADME
Summary of the method: (§1)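 Matrices were human serum (healthy donors, 25–30 yr), human liver S9000 fraction or rat kidney S9000 fraction (0.25 g/ml), pre-warmed 10 min at 37°C. Test compound added from a 1 mM solution in 10 mM PBS, pH 7.4; PBS-only controls run alongside. Sampled at 0–120 min, with 24 h added for serum. Internal standard added, then perchloric acid deproteinization (15 min, 4°C), centrifugation and LC-MS/MS.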

[4] = Stability in human liver S 9.000 fraction; assay type: in vitro ADME; conditions: within 15 min, then unchanged until 120 min
Summary of the method: as §1

[5] = tested on: Zucker obese (fa/fa) rats; test: Zucker obese rat, 24-week treatment: body weight and food intake; assay type: in vivo; conditions: 30 weeks of age, 30 mg/kg/day for 24 weeks
Summary of the method: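 Male Zucker fa/fa rats bought at 5 weeks, with lean Fa/Fa littermates as reference. Housed singly at 22 ± 1°C on a 12 h light/dark cycle, standard chow, 1 week acclimation. Randomized to three groups of 12. Test compound given in drinking water, concentration adjusted weekly to 30 mg/kg/24 h, from week 6 to week 30.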

[6] = tested on: Zucker obese (fa/fa) rats; test: Zucker obese rat: kidney cholesterol and triglycerides content; assay type: in vivo; conditions: end of 24-week treatment, S 9.000 kidney fraction
Summary of the method: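 Zucker fa/fa rats dosed via drinking water at 30 mg/kg/24 h from week 6 to week 30; six rats per group used for tissue. Kidney frozen in liquid nitrogen. Total cholesterol and triglycerides measured with commercial kits in S9000 kidney fraction (0.25 g/ml), expressed as μg/mg protein.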

Stability = assay type: in vitro ADME, human; conditions: for stability to enzymatic hydrolysis in human serum: 37°C, followed over 24 hrs
Summary of the method: as §1

[7] = tested on: Zucker obese (fa/fa) rats; test: Zucker obese rat: systolic blood pressure by tail-cuff plethysmography; assay type: in vivo; conditions: end of the experiment (30 weeks)
Summary of the method: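 Zucker fa/fa rats dosed in drinking water (30 mg/kg/24 h, weeks 6–30). Systolic pressure taken monthly by tail-cuff plethysmography in conscious, unanaesthetized rats pre-warmed 30 min at 37°C and restrained in a plastic chamber. Heart rate taken from the arterial pulse wave.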

[8] = tested on: Zucker obese (fa/fa) rats; test: Zucker obese rat: kidney protein carbonyl content; assay type: in vivo; conditions: for Kidney PCOs: end of the experiment; for reduction of kidney PCOs versus ZK: kidney homogenates
Summary of the method: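 Kidneys taken at week 30 from Zucker fa/fa rats (six per group) given test compound in drinking water at 30 mg/kg/24 h. Homogenate 25% w/v in 0.15 M KCl, pH 7.4, with protease inhibitors, centrifuged at 12,000 ×g for 10 min. Total protein carbonyls read at 366 nm (ε 22,000/M/cm), expressed as nmoles/mg protein.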

[9] = tested on: Zucker obese (fa/fa) rats; test: Zucker obese rat: tail tendon collagen solubility and Ehrlich adducts; assay type: in vivo; conditions: for reduction of Ehrlich positive material versus ZK: not significant; for Collagen solubility: acetic acid; for Collagen solubility / Ehrlich adducts: end of the experiment
Summary of the method: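 Tail tendons from treated Zucker fa/fa rats (drinking water, 30 mg/kg/24 h, weeks 6–30) cleaned and washed in ice-cold 75 mM phosphate buffer, pH 7.00, then lyophilized. Solubility determined on 10 mg samples; hydroxyproline measured after acid hydrolysis, collagen taken as 14% hydroxyproline. Ehrlich adducts and fluorescence (ex 365/em 416 nm) measured on 50 mg pepsin-digested collagen, blank-corrected, per mg collagen.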

[10] = HNE quenching ability in homogeneous solution; conditions: HNE 200 μM; for HNE quenched: 1:10 molar excess, 24 hrs of incubation; for residual amount of HNE: quencher 2 mM (1:10), phosphate buffer pH 7.4, 37°C, 60 min
[11] = tested on: Zucker obese (fa/fa) rats; test: Zucker obese rat: renal function; assay type: in vivo; conditions: for restraint of proteinuria/albuminuria/creatininuria: 24 hr urinary excretion, end of treatment; for change in creatinine clearance (GFR) versus ZK / change in plasma creatinine concentration versus ZK / restraint of the increase in urinary albumin-to-creatinine ratio: end of 24-week treatment
[12] = ACR quenching ability in homogeneous solution; conditions: 60 min; for percentage amount of ACR quenched: ACR 50 μM, quencher 500 μM (1:10); for ACR disappeared: ACR 200 μM, 1:10 molar excess
[13] = tested on: Zucker obese (fa/fa) rats; test: Zucker obese rat, 24-week treatment: plasma parameters; assay type: in vivo; conditions: for change in plasma cholesterol versus ZK / change in plasma triglycerides versus ZK: after 24 weeks, 30 mg/kg/day; for insulin resistance (HOMA-IR) versus ZK / reduction of hyperinsulinaemia (plasma insulin) versus ZK / effect on plasma glucose levels: end of 24-week treatment; for effect on plasma glucose levels: fasting
Summary of the method: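 Male Zucker fa/fa rats (lean littermates as reference), 12 per group, received test compound in drinking water at 30 mg/kg/24 h from week 6 to week 30. Plasma spun 15 min at 4°C and stored at –80°C. Cholesterol, triglycerides, glucose and insulin measured by enzymatic-colorimetric kits. HOMA-IR calculated from fasting glucose and insulin.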

[14] = Zucker obese rat: carnosine levels in plasma, urine and renal tissue; assay type: in vivo; conditions: for Carnosine level, Urine: no compound given during 24 hr in metabolic cage
[15] = tested on: Zucker obese (fa/fa) rats; test: Zucker obese rat: urinary oxidative/carbonyl stress indices; assay type: in vivo; conditions: end of the experiment; for AGEs: urine fluorescence; for CAR-HNE level / 8-epi-PGF2α level: urine; for CAR-HNE level: LC-ESI-MS/MS
Summary of the method: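 24 h urine from treated Zucker fa/fa rats (drinking water, 30 mg/kg/24 h, weeks 6–30). 8-epi-PGF2α and TXB2 measured by enzyme immunoassay. Low-molecular-weight AGEs read by fluorescence (ex 370/em 440 nm), expressed per mg urinary creatinine. CAR-HNE Michael adduct quantified by LC-ESI-MS/MS.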

[16] = human beings receiving 450 mg, 15 min up to 300 min; cited from earlier work
[17] = cited from earlier work
Stability in rat serum = assay type: in vitro ADME
[18] = male, Sprague-Dawley, rat, plasma, po, 100 mg/kg

half-life ([1]; oral 100 mg/kg, rat plasma): 3.36 h
systemic exposure up to infinite time AUC(0–∞) ([1]; oral 100 mg/kg, rat plasma): 318.62 ± 24.75 µM·h
time until plasma concentration returned to baseline ([1]; oral 100 mg/kg, rat plasma): 24 h
Cmax ([1]; oral 100 mg/kg, rat plasma): 52.86 ± 2.86 µM
tmax ([1]; oral 100 mg/kg, rat plasma, 100 mg/kg): 2 h
remaining in rat kidney ([3]; 120 min of incubation): 91%
hydrolysis in human liver [4]: ~30%
decrease in human serum (Stability; after 24 hrs of incubation): 6%
increase in kidney CAR content compared to ZK ([14]; end of the experiment): 14.4 fold
increase of plasma carnosine concentration ([14]; end of the experiment): > 10 fold
Carnosine level, Plasma ([14]; end of the experiment, 30 mg/kg/day for 24 weeks): 5.37 ± 3.04 nmol/mL
Carnosine level, Urine ([14]; end of the experiment): 10,069 ± 1844 ^* ^*/°°° nmol/day
Compound: NCCC(=O)N[C@H](Cc1c[nH]cn1)C(=O)O [D-CAR, β-alanyl-D-histidine]
mean glomerular diameter [2]: 1.042 ± 0.005
GBM thickness ([2]; electron microscopy, four animals per group): 3.75 ± 0.8 nm
glomerular and interstitial changes (glomerulosclerosis, tubulointerstitial damage) versus ZK [2]: not significantly modified
body weight difference versus LN [5]: +40%
body weight difference versus ZK [5]: –9%
total cholesterol content in kidney [6]: 6.668 ± 0.5087 μg/mg protein
triglycerides content in kidney [6]: 10.66 ± 0.3616 μg/mg protein
stability to enzymatic hydrolysis in human serum (Stability): remained unchanged until 6 hrs incubation
SBP [7]: 137 ± 4 mmHg
reduction of SBP versus ZK [7]: 15.7%
Kidney PCOs [8]: 6.61 ± 1.52 ^* nmol/mg prot
reduction of kidney PCOs versus ZK [8]: 42.61%
reduction of Ehrlich positive material versus ZK [9]: ~21.7%
Collagen solubility ([9]; tail tendon collagen): 71.4 ± 3.14 ^* ^* %
Ehrlich adducts ([9]; tail tendon collagen): 0.747 ± 0.384 µmol/mg
HNE quenched [10]: ~100%
residual amount of HNE [10]: 46.9 ± 2.3%
restraint of proteinuria/albuminuria/creatininuria [11]: approximately 50%
change in creatinine clearance (GFR) versus ZK [11]: +25.1%
change in plasma creatinine concentration versus ZK [11]: –36%
restraint of the increase in urinary albumin-to-creatinine ratio [11]: 65–70%
percentage amount of ACR quenched [12]: 65.0 ± 3.3%
ACR disappeared [12]: ~100%
change in plasma cholesterol versus ZK [13]: –45%
change in plasma triglycerides versus ZK [13]: –43%
insulin resistance (HOMA-IR) versus ZK [13]: significantly improved
reduction of hyperinsulinaemia (plasma insulin) versus ZK [13]: 33.03%
effect on plasma glucose levels [13]: did not significantly affect
Carnosine level, Kidney ([14]; end of the experiment): 127.7 ± 17.00 ^* ^*/°°° nmol/g wet tissue
effect on urinary TXB2 excretion rates [15]: did not affect
increase in urinary CAR-HNE levels compared to ZK [15]: 2.2 fold
AGEs [15]: 324.4 ± 21.8 ^* ^* FU/mg creatinine/day
CAR-HNE level [15]: 0.982 ± 0.33 nmol/day
8-epi-PGF2α level [15]: 42.1 ± 3.9 ng/day

half-life [1, 18]: 0.24 ± 0.02 h
tmax [1, 18]: 1 h
systemic exposure up to infinite time AUC(0–∞) ([1]; oral 100 mg/kg, rat plasma): 118.45 ± 9.24 µM·h
time until plasma concentration returned to baseline ([1]; oral 100 mg/kg, rat plasma): 2 h
Cmax ([1]; oral 100 mg/kg, rat plasma): 147.7 ± 6.50 µM
hydrolysis in rat kidney ([3]; during the sample processing time): about 93%
hydrolysis in human liver [4]: ~30%
time to disappearance in human serum (Stability; in vitro studies in the authors' laboratories): ≤ 5 min
concentration at 24 weeks ([14]; Zucker obese, rat, plasma, oral, 30 mg/kg/day): 0.473 ± 0.13 µM
Carnosine level, Kidney ([14]; end of the experiment): 14.67 ± 2.09 nmol/g wet tissue
increase in kidney CAR content compared to ZK ([14]; end of the experiment): 1.6 fold
Carnosine level, Urine ([14]; end of the experiment): 32.62 ± 1.25 nmol/day
Compound: NCCC(=O)N[C@@H](Cc1cnc[nH]1)C(=O)O [L-CAR, β-alanyl-L-histidine]
mean glomerular diameter [2]: 1.023 ± 0.02
glomerular and interstitial changes (glomerulosclerosis, tubulointerstitial damage) versus ZK [2]: not significantly modified
body weight difference versus LN [5]: +35.8%
body weight difference versus ZK [5]: –12%
total cholesterol content in kidney [6]: 6.31 ± 0.5115 μg/mg protein
triglycerides content in kidney [6]: 12.01 ± 0.9528 μg/mg protein
stability to enzymatic hydrolysis in human serum (Stability): rapidly disappeared in human serum at the first time-point (60 min.)
SBP [7]: 145 ± 3 mmHg
reduction of SBP versus ZK [7]: 11.5%
CAR in serum after oral supplementation [16]: No CAR was detected in serum specimens
Kidney PCOs [8]: 8.83 ± 1.91 nmol/mg prot
reduction of kidney PCOs versus ZK [8]: 23.4%
reduction of Ehrlich positive material versus ZK [9]: ~9.1%
increase of collagen solubility compared to ZK ([9]; tail tendon collagen): 66.4%
Collagen solubility ([9]; tail tendon collagen): 65.4 ± 2.58 ^* %
Ehrlich adducts ([9]; tail tendon collagen): 0.868 ± 0.39 µmol/mg
HNE quenched [10]: ~100%
residual amount of HNE [10]: 46.2 ± 2.73%
restraint of proteinuria/albuminuria/creatininuria [11]: approximately 50%
change in creatinine clearance (GFR) versus ZK [11]: +28.3%
change in plasma creatinine concentration versus ZK [11]: –31.7%
restraint of the increase in urinary albumin-to-creatinine ratio [11]: 65–70%
time to hydrolysis in human serum [17]: ≤ 5 min
stability in rat serum (Stability in rat serum): no significant reduction within at least 6 hrs
percentage amount of ACR quenched [12]: 63.8 ± 3.5%
ACR disappeared [12]: ~100%
change in plasma cholesterol versus ZK [13]: –40%
change in plasma triglycerides versus ZK [13]: –35%
insulin resistance (HOMA-IR) versus ZK [13]: significantly improved
reduction of hyperinsulinaemia (plasma insulin) versus ZK [13]: 28.08%
effect on plasma glucose levels [13]: did not significantly affect
effect on urinary TXB2 excretion rates [15]: did not affect
increase in urinary CAR-HNE levels compared to ZK [15]: 1.7 fold
AGEs [15]: 337.2 ± 28.7 ^* FU/mg creatinine/day
CAR-HNE level [15]: 0.749 ± 0.37 nmol/day
8-epi-PGF2α level [15]: 37.6 ± 4.3 ng/day
